Bioassay records deposited in PubChem by Broad Institute.
CAL PDZ FP-1: human CAL PDZ-peptide interaction inhibition; purified CAL PDZ, TMR-peptide fluorescence polarization, 1 h; inhibition, % at 20 µM; hit rate 0.02% among 330,000; AID 504414;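 active = highest replicate inhibition of at least 40%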;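 also: plate controls were DMSO neutral control wells for no effect and unlabeled competitor peptide control wells for full effect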
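Test system: tagged CAL PDZ domain / Buffer or medium: sodium phosphate/NaCl buffer pH 7.4 with TCEP, IgG, Thesit / Reagent: TMR-labelled reporter peptide T*-PRC34 bound in PDZ groove / Compound dosing: single point, 20 µM / Schedule: 1 h incubation at room temperature before polarization reading / Technique: fluorescence polarization (mP) / Benchmarks: unlabelled peptide, DMSO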
CAL PDZ FP-2: blocks peptide binding to the human CAL PDZ domain; hit rate 0.92% among 300,000; inhibition, % at 24.9 µM; Q9HD26; purified CAL PDZ, TMR-peptide fluorescence polarization, 1 h;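 active = mean inhibition of at least 30% with at least half of replicates also reaching 30%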;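 also: 0% = DMSO neutral control and 100% = excess unlabeled competitor peptide PRC23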
miR122 inh: blocks miR-122 activity in Huh7 sensor cells; Huh7 miR-122 Renilla luciferase sensor, 48 h; neutral wells = 0, positive control = 100; activation (reporter increase), % at 12.5 µM; hit rate 0.3% among 340,000;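 active = mean replicate activation score at least 90 and every replicate individually at or above 90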;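 also: higher luciferase means less miR-122 activity so hits act as miR-122 inhibitors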
PvdQ acylase: blocks Pseudomonas aeruginosa PvdQ acylase activity; purified PvdQ acylase, fluorescence plate reader; inhibition, % at 10 µM; hit rate 0.063% among 340,000; AID 488965; in the data active = inhibition above about 30%, passing the limit was not always enough;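 also: 0% = vehicle neutral wells and 100% = reference inhibitor wells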
An asterisk follows results filed as active; u = inconclusive; x = no result given; [ ] = remark or other dose. The list is not random: actives were taken first. Their share in the collection is about 0.95%.

SMILES	CAL PDZ FP-1	CAL PDZ FP-2	miR122 inh	PvdQ acylase
CCN(CCn1cccn1)C(=O)c1cc(COc2ccc(F)c(F)c2)on1	0.0	56.8*	-3.0	-14.2
Cc1cc([N+](=O)[O-])nn1CC(=O)Nc1cc(F)ccc1F	-2.0	69.5*	x	-15.2
O=[N+]([O-])c1ccc(COc2cccnc2)cc1	-1.2	-1.2	x	-3.5
Cc1ccc(CC(=O)Nc2ccc(S(=O)(=O)Nc3ncccn3)cc2)cc1	-1.6	3.1	-1.4	-15.5
COc1ccc(OC)c(S(=O)(=O)Nc2ccc(C)c(C)c2)c1	-2.4	x	88.2	-5.5
CC1CN(CCOc2ccc([N+](=O)[O-])cc2)CC(C)O1 (stereo not given)	0.3	-2.0	0.6	-11.6
CCC1CCC2(CC1)NC(=O)N(CC(=O)Nc1ccc(OC)c(Cl)c1)C2=O (stereo not given)	-0.2	81.3*	4.4	-11.2
CSc1ccccc1OCc1cc(C(=O)N(C)Cc2nonc2C)no1	-0.4	36.4*	-8.8	-5.5
CC1C=NC(S(=O)(=O)N2CC[C@H]3[C@@H](CO)N(C)c4ccc(C#Cc5ccccc5)cc4[C@H]32)=N1 (stereo not given in full)	x	x	7.5[16.7 µM]	x
Cc1nnc(SC(C)C#N)n1-c1ccccc1 (stereo not given)	0.5	75.7*	x	-13.3
CCOC(=O)c1cc(S(=O)(=O)NCc2ccco2)cn1C	-1.8	-5.6	9.1	15.9
COc1ccc(C2=CSC3=C(C(=O)c4cccc(S(=O)(=O)N(C)C)c4)CCN23)cc1	x	95.7*	-1.5	-21.8
c1ccc(-c2ccc3nnnn3n2)cc1	-0.3	0.0	x	4.2
COC(=O)c1ccc(C2=NOC(C)(c3sc(-c4ccccc4)nc3C)C2)cc1 (stereo not given)	0.3	44.9*	-1.4	-12.9
CCNC(=O)COc1ccc(CC)cc1	-2.7	1.3	x	-4.5
O=C1C2C(C(=O)N1c1nccs1)C1C=CC2C12CC2 (stereo not given)	-3.4	-1.1	x	13.5
Cc1cc(NC(=O)CSc2ccc(-c3cccc([N+](=O)[O-])c3)nn2)no1	0.4	56.1*	-0.8	-18.7
COC(=O)c1ccc(NC(=O)c2c(C(=O)Nc3ccccc3)sc3nc(C)cc(=O)n23)cc1	-1.1	98.8*	x	-14.6
Cc1ccc(-c2csc(NC(=O)c3ccc([N+](=O)[O-])o3)n2)cc1	-2.1	1.0	-2.6	6.0
COc1ccc(NS(=O)(=O)c2cccc(C(=O)O)c2)cc1S(=O)(=O)N1CCOCC1	-0.3	x	6.2	-2.3
C[C@H](CO)N1C[C@H](C)[C@H](CN(C)C(=O)NC2CCCCC2)OCCCC[C@H](C)Oc2ccc(NC(=O)c3ccccc3)cc2C1=O	x	x	0.0[16.7 µM]	x
Cc1noc(C)c1NC(=O)Nc1ccc2c(c1)CC(=O)N([C@@H](C)CO)C[C@@H](C)[C@@H](CN(C)Cc1ccncc1)O2	x	x	-5.0[16.7 µM]	x
COc1ccc2c(c1)C(C)=CC(C)(C)N2S(=O)(=O)c1ccc(NC(C)=O)cc1	-0.9	-3.7	65.9	-9.8
C[C@H](CO)N1C[C@H](C)[C@@H](CN(C)Cc2ccc(C(=O)Nc3ccccc3N)cc2)Oc2ccc(N(C)C)cc2C1=O	x	x	58.9[16.7 µM]	x
C[C@H]1CN([C@@H](C)CO)C(=O)c2cccc(NC(=O)c3ccncc3)c2O[C@@H]1CN(C)Cc1ccc(C(=O)Nc2ccccc2N)cc1	x	x	11.7[16.7 µM]	x
SMILES	CAL PDZ FP-1	CAL PDZ FP-2	miR122 inh	PvdQ acylase
CCNC(=O)COc1ccc2ccccc2c1	0.8	0.0	-11.3	35.3*
COc1cc(NS(=O)(=O)c2ccc(-n3cccn3)cc2)cc(OC)c1	x	x	95.2*	x
CCOc1ccc(CN(C)C(=O)c2ccc(NS(=O)(=O)c3ccc4[nH]c(=O)[nH]c4c3)cc2)cc1	-2.0	13.0	-0.3	-13.3
O=C(NNC(=O)c1ccc[nH]1)Nc1cccc(C(F)(F)F)c1	-0.7	71.0*	x	-13.4
c1cncc(-c2nnc(-c3ccco3)o2)c1	-2.3	-3.1	3.2	-5.7
COc1cccc(NS(=O)(=O)c2cc(C)ccc2OC)c1	-1.2	x	u	-10.5
CCOc1cc(S(=O)(=O)NCCc2ccccc2C)c(OCC)cc1-n1cnnn1	-4.2	-2.6	125.6*	-13.7
CCOC(=O)c1sc(NC(=O)CN(CC(C)C)CC(C)C)c(C(=O)OCC)c1C	-0.1	-12.5	-6.9	-11.6
CCCCC(=O)Nc1nn(CC(C)C)c2nc3ccccc3cc12	0.7	30.4*	6.6	-8.6
O=C(COC(=O)c1cc(=O)[nH]c2ccccc12)NC1CCCCC1	-0.6	x	4.0	-14.1
O=[N+]([O-])c1ccc(N=Nc2c(O)[nH]c3ccc(F)cc23)cc1	x	42.4*	-2.0	-11.7
COc1ccc(S(=O)(=O)Nc2ccc(S(=O)(=O)N3CCOCC3)cc2)cc1	-2.7	-17.1	159.8*	-0.4
CN(CC(=O)NCC(=O)Nc1ccc(F)cc1)CC(=O)Nc1ccc(Cl)c(C(F)(F)F)c1	-0.6	46.7*	2.2	-8.1
CCOC(=O)/C=C1\SCC(=O)N1Cc1nnc(-c2ccccc2Br)o1	-1.9	59.8*	0.0	-9.0
Nc1nonc1C(=O)NCCNCc1ccccc1OCc1ccccc1F	-1.4	74.2*	-10.0	-11.3
COc1ccc2c(c1)C(C)=CC(C)(C)N2S(=O)(=O)c1ccc(Br)cc1	-1.1	4.1	114.0*	-11.0
CC(C)Oc1ccc(Nc2ncnc3ccccc23)cc1	-2.2	-2.9	x	31.3*
O=C1CC(c2ccccc2)c2ccccc21 (stereo not given)	-0.5	0.8	0.4	-6.0
COc1cc(CCCN2CCNC[C@H]2Cc2ccc(O)cc2)cc(OC)c1OC	1.1	1.8	x	1.3
COC(=O)c1c(-c2snnc2C)n[nH]c1C	-0.7	-3.6	x	0.5
C=CCn1cnnc1SCC(=O)N(C)CC1COc2ccccc2O1 (stereo not given)	-0.3	48.0*	-1.9	-3.6
CC(=O)Nc1ccc(S(=O)(=O)N2CCN=C2c2ccccc2)cc1	-2.2	-0.9	x	4.6
COC(=O)c1cc(-c2ccc(OC)cc2)on1	0.8	-4.3	-20.2	95.3*
O=S(=O)(NCC1CCCO1)c1ccc(Cl)c(C(F)(F)F)c1 (stereo not given)	-2.1	x	154.5*	-4.6
Cc1cc(C)c(S(=O)(=O)NCCn2ccc3ccccc32)c(C)c1	-0.5	1.4	125.9*	-11.2
SMILES	CAL PDZ FP-1	CAL PDZ FP-2	miR122 inh	PvdQ acylase
CCc1ccc(-c2cc(C)no2)cc1S(=O)(=O)NCCc1ccc(OC)c(OC)c1	-1.8	0.0	131.5*	-15.6
COc1ccc2[nH]cc(CCNC(=O)Cc3ccc(F)cc3)c2c1	-4.0	78.9*	-1.1	-2.5
Cn1c(CNC(=O)CCNC(=O)c2cccc(Cl)c2)cc(=O)n(C)c1=O	-1.1	43.0*	-6.1	-12.7
COc1ccc(CNCc2c(O)c(Cl)cc3c(C)c(C)c(=O)oc23)c(OC)c1	-0.5	31.6*	-1.9	-68.0
O=C(c1cnn(C(=O)CN2CCCC2=O)c1)c1ccccc1O	13.2	93.1*	x	-11.4
COc1ccc(NS(=O)(=O)c2cc(C)ccc2OC)cc1OC	-0.8	-4.8	94.7*	-20.4
CN1c2ccc(-c3ccc(F)cc3)cc2[C@H]2[C@H](CCN2S(=O)(=O)c2cccc(F)c2)[C@H]1CO	x	x	143.8*[16.7 µM]	x
COc1ccc(/C(N)=N/OC(=O)Cc2ccccc2[N+](=O)[O-])cc1	-3.0	-5.2	x	-11.8
O=C1OC2(CCCCC2)OC(=O)C1=CNc1nc2ccccc2s1	30.2	51.9*	4.1	-16.1
COc1ccc(OC)c(-c2csc(NC(=O)Cc3ccccc3OC)n2)c1	-2.7	-1.3	27.4	9.7
